ASAP1 GAP inh – inhibitors of human ASAP1 ArfGAP activity; ASAP1-stimulated ARF1 GTP hydrolysis, GDP FP detection; inhibition, % at 16.5 µM; actives 0.19% (n = 360,000); AID 624377; in the data active means inhibition above about 25%
ARFGAP1 inh – inhibits rat ARF GTPase activating protein 1 | Q62848 | inhibition, % at 16.5 µM | Arfgap1-stimulated ARF1 GTP hydrolysis, GDP FP detection | AID 651572 | actives 0.26% (n = 360,000);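 active means inhibition above a per-plate limit, mean inhibition of low control wells plus 3 SD, cut at about 25% in these data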
Target sequence (Q62848 1-136 limits assumed): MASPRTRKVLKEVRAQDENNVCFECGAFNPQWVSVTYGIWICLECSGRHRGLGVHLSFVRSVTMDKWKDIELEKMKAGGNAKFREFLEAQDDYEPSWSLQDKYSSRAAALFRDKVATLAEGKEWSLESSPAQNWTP
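Replicates: Single well per compound | Assay system: Truncated rat Arfgap1 GAP domain | Control set: No-Arfgap1 wells (100%) versus DMSO full-reaction wells (0%) | Times: Enzyme reaction 120 min at 25 °C after 20 min preincubation | Reagent: Human ARF1(Δ1-17)-GTP substrate | Measured by: Tracer-displacement fluorescence polarization with EDTA stop, 620/688 nm | Measure: Percent inhibition of Arfgap1-stimulated GTP hydrolysis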
PAFAH2 FP inh – inhibitors of human PAFAH2 | Q99487 | recombinant PAFAH2, FP-rhodamine activity probe, fluorescence polarization | inhibition, % at 3.39 µM | actives 0.99% (n = 340,000);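 active means inhibition above the mean over all tested compounds plus 3 SD, cut at about 30% in these data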;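 further: inhibitors block probe labeling of enzyme so polarization drops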
PAFAH1B3 inh – PAFAH1B3 (human) inhibition; actives 0.28% (n = 340,000); AID 492972; inhibition, % at 3.39 µM; Q15102; recombinant PAFAH1B3, FP-rhodamine probe, fluorescence polarization;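 active means inhibition above the screen-wide average of all tested compounds plus 3 SD, cut at about 25% in these data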
Target sequence (Q15102 whole entry, looked up): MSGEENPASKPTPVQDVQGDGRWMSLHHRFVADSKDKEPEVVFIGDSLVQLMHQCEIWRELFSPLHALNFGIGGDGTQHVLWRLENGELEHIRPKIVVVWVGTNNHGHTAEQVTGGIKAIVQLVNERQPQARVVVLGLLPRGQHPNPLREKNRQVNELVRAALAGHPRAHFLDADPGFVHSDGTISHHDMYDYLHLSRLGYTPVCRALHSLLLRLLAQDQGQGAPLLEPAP
pPAFAH FP inh – pPAFAH (human) enzyme inhibition | Q13093 | recombinant pPAFAH, FP-rhodamine probe fluorescence polarization | inhibition, % at 3.39 µM | actives 1.5% (n = 330,000);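 active means inhibition above the mean inhibition across the screen plus 3 SD, cut at about 25% in these data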;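 further: inhibitors block binding of the rhodamine activity-based probe so polarization drops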
PAFAH1B2 inh – inhibitors of human PAFAH1B2. P68402. recombinant PAFAH1B2, FP-rhodamine activity probe, fluorescence polarization. actives 1.2% (n = 340,000). AID 492953. inhibition, % at 3.39 µM;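 active means inhibition above the mean of all tested compounds plus 3 SD, cut at about 24% in these data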
Target sequence (P68402 whole entry, looked up): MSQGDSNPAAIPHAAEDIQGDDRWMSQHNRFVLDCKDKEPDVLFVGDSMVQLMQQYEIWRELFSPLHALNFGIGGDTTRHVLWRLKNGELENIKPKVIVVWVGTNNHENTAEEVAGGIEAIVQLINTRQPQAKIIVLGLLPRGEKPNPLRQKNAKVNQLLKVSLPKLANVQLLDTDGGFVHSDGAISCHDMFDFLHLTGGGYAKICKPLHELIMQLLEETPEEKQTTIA
pPAFAH confirm – confirmation of human plasma PAF acetylhydrolase (pPAFAH) inhibitors. shares compounds with pPAFAH FP inh. recombinant pPAFAH, FP-Rh probe fluorescence polarization. inhibition, % at 3.39 µM. actives 72% (n = 2,300);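 active means mean inhibition of the triplicate above the hit cutoff set for the earlier primary screen, cut at about 25% in these data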
Hits are given with their value; – = inactive; · = no result given. Compounds with a hit are over-represented: about 2.8% of the library has one in this group of screens.

SMILES	ASAP1 GAP inh	ARFGAP1 inh	PAFAH2 FP inh	PAFAH1B3 inh	pPAFAH FP inh	PAFAH1B2 inh	pPAFAH confirm
COC(=O)c1cc2c(c3c4cc(OC)ccc4n(S(=O)(=O)c4ccc(C)cc4)c13)C(=O)N(Cc1ccccc1)C2	–	–	·	·	·	·	·
CC(=O)Nc1cccc(-c2nc3ccccc3n2C(C(=O)NC(C)(C)C)C2CC2)c1 (centres undefined)	–	–	·	·	·	·	·
O=C(NCc1ccc2c(c1)OCO2)c1nnc(Cc2ccc(Cl)cc2)o1	–	–	–	–	28.8	–	·
N/C(Cc1cccs1)=N\OC(=O)COc1ccc(Br)cc1	–	–	–	–	–	28	·
O=C1CCCC(O)=C1N=Nc1c(Cl)cc(C(F)(F)F)cc1Cl	–	–	64.4	36.8	39.3	35.2	–
O=C(Cc1c(Cl)cccc1Cl)N1CCN(S(=O)(=O)c2cccs2)CC1	–	–	–	–	–	–	·
Cc1ccccc1N=Cc1cc2c(cc1[N+](=O)[O-])OCO2	–	–	–	–	–	–	·
CC(=O)Nc1cccc(NC(=O)CCN2C(=O)c3ccccc3S2(=O)=O)c1	–	–	–	–	53	–	–
Cc1cccc(NC(=O)CSc2nnc(-c3ccco3)c(-c3ccco3)n2)c1C	·	·	41	–	35	–	–
COc1ccc(CCNC(=O)COC(=O)COc2ccc(Cl)cc2)cc1OC	–	–	–	–	–	–	·
Cc1ccc(C)c(S(=O)(=O)N2CCN(C(=O)c3ccc4ccccc4n3)CC2)c1	–	–	–	–	–	–	·
Cc1c(N=Cc2cc3c(cc2[N+](=O)[O-])OCO3)cccc1[N+](=O)[O-]	–	–	–	–	49.1	–	·
Cc1cc(C)n(Cc2ccc(C(=O)N/N=C/c3ccc(-c4ccc([N+](=O)[O-])cc4)o3)o2)n1	–	–	38	–	52	–	47
CCOC(=O)c1c(NC(=O)/C=C/C(=O)O)sc(C)c1-c1ccc(C)c(C)c1	–	–	–	–	54.0	–	63.4
C/C(CC(=O)N1CCN(C=O)CC1)=N\NC(=O)c1cc2ccccc2cc1O	–	–	–	–	54	–	–
Cc1ccc(S(=O)(=O)/N=C2/NC(=O)/C(=C/c3cc([N+](=O)[O-])ccc3O)S2)cc1	–	–	48	44	41	61	63
CC(=O)N1CCN(c2ccc(NCc3ccc(-c4cccc(Cl)c4)o3)cc2)CC1	·	·	–	–	41	–	46
CC1(C)CC(=O)C(CS(=O)(=O)c2ccccc2)=C(Cl)C1	–	–	–	–	–	–	·
O=C1/C(=C/C=C/c2ccco2)SC(=S)N1NS(=O)(=O)c1ccccc1	–	–	67	45	74	32	69
O=C(CCN1C(=O)/C(=C\c2ccco2)SC1=S)Nc1ccc(C(=O)O)c(O)c1	–	–	–	–	49.0	–	–
N#Cc1sc2nc(-c3ccccc3)cc(-c3ccco3)c2c1N	–	–	–	34	43	–	–
CCN(CC(=O)Nc1cccc(OC)c1)C(=O)c1cccc(S(=O)(=O)N2CCc3ccccc32)c1	–	–	–	–	–	–	·
CN1/C(=C\C=C2/C(=O)Oc3ccccc3C2=O)C(C)(C)c2ccccc21	–	–	·	·	35	·	–
COc1cccc(C(=O)N[C@H](C(=O)N2CCC[C@H]2C(=O)NCc2ccccc2)c2ccccc2)c1	–	–	·	·	·	·	·
O=C(Nc1ccccc1Cl)NC1(C(=O)N2CCC(O)CC2)CCCCC1	–	–	–	–	–	–	·
SMILES	ASAP1 GAP inh	ARFGAP1 inh	PAFAH2 FP inh	PAFAH1B3 inh	pPAFAH FP inh	PAFAH1B2 inh	pPAFAH confirm
Cc1ccc(C(C)NC(=S)NC2CCCCC2)c(C)c1 (centres undefined)	–	–	–	–	·	–	·
CC(C)c1cn(CC[C@@H]2CC[C@H](NS(=O)(=O)c3ccc(F)cc3)[C@@H](CO)O2)nn1	–	–	·	·	·	·	·
CCN(C(=O)CSc1ncccc1C(=O)O)C1CCCCC1	–	–	–	–	–	29	·
O=C(Nc1cccnc1)c1ccc(C(=O)Nc2cccnc2)cc1	–	–	–	–	–	–	·
COc1cccc(-c2cc3nc(-c4ccccc4)cc(=O)n3[nH]2)c1	–	–	–	–	–	–	·
CCOC(=O)c1c(C)[nH]c(C)c1S(=O)(=O)N(C)CC(=O)Nc1ccccc1	–	–	–	–	38	–	–
CCCCOC(=O)N1CCOCCOCCN(C(=O)OCCCC)CCOCCOCC1	–	–	–	–	35.1	–	26.1
CC1(C)CC(=O)c2sc(NS(=O)(=O)c3ccc(Cl)cc3)nc2C1	–	–	–	–	–	–	·
O=C1c2ccc(-c3ccc(F)cc3OCc3ccccc3)cc2S(=O)(=O)c2cccc(C(=O)N3CCN(c4ncc(Cl)cc4Cl)CC3)c21	–	–	–	–	37	–	25
Cc1ccccc1CS(=O)(=O)CCC(=O)N1CCN(c2ccc(N3CCOCC3)nn2)CC1	–	–	–	–	27	–	·
C/C(=N/NC(=O)c1cc2ccccc2cc1O)C1C(=O)c2ccccc2C1=O	–	–	74	37	77	73	68
O=C(CCN1C(=O)/C(=C/c2ccco2)SC1=S)Nc1ccc(C(=O)O)c(O)c1	–	–	–	–	39.8	–	–
CC(=O)Nc1cccc(-c2ccnc3c2CC(C)(C(=O)NCc2cccs2)O3)c1 (centres undefined)	–	–	·	·	·	·	·
O=Cc1coc2c(ccc3ccccc32)c1=O	·	·	·	·	–	·	·
Nc1nc2ccccc2cc1C(=O)NCc1cccs1	–	–	·	·	·	·	·
O=C(Nc1cccc(S(=O)(=O)N2CCCCCC2)c1)C1=COCCO1	–	–	–	–	–	–	·
COc1ccc(NS(=O)(=O)c2cccc(-c3n[nH]c(=S)n3Cc3ccccc3)c2)cc1	–	–	–	–	27	–	·
COc1cccc(N2CCN(c3ccc4nnc(CCC(=O)Nc5ccccc5OC)n4n3)CC2)c1	–	–	–	–	–	–	·
C=CCOc1c(Br)cc(C2C3=C(CCCC3=O)N(C)C3=C2C(=O)CCC3)cc1OCC	–	–	–	–	39	–	–
C/C(=N\NC(=O)c1ccccc1O)C1C(=O)c2ccccc2C1=O	–	–	30	28	49	–	40

Compound activity as filed in PubChem.
